High-throughput results deposited in PubChem BioAssay by several laboratories.
Compounds with a hit are over-represented: about 4.8% of the library has one in this group of screens.
pPAFAH inh: pPAFAH enzyme inhibitors, primary screen, biochemical, fluorescence polarization, human | Platelet-activating factor acetylhydrolase (Homo sapiens), Q13093 | recombinant pPAFAH, FP-rhodamine probe fluorescence polarization | inhibition, % at 3.39 µM | 330,000 compounds, 1.5% hits;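 active means inhibition above the mean inhibition across the screen plus 3 SD, cut at about 25% in these data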;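 further: inhibitors block binding of the rhodamine activity-based probe so polarization drops; 0% = enzyme with DMSO and 100% = wells lacking pPAFAH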
UCH37 inh: inhibitors of human UCH37 deubiquitinase, primary screen, biochemical, Ub-AMC cleavage, fluorescence | Ubiquitin carboxyl-terminal hydrolase isozyme L5 (Homo sapiens), Q9Y5K5 | inhibition, % (no concentration beside the values) | purified proteasome/UCH37 | 330,000 compounds, 0.33% hits;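 active means mean inhibition over replicate wells above about 20%, limit read from the data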;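 further: 0% = compound-free wells with enzyme and 100% = wells lacking proteasome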
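System: Proteasome-associated human UCH37 deubiquitinase; Input: 0.15 nM proteasome in added enzyme buffer; Also added: Ub-AMC substrate from 1 µM stock; Incubation: 30 min compound-proteasome preincubation then 25 min substrate reaction, room temperature; Detection: fluorescence, ex 355 nm, em 460 nm; Read-out: % inhibition of Ub-AMC cleavage fluorescence; Benchmarks: no-proteasome and no-compound wells.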
NR3A LBD binder: binders of NR3A ligand-binding domain, primary screen, biophysical, differential scanning fluorimetry, uHTS; Glutamate receptor ionotropic, NMDA 3A (GRIN3A) ligand-binding domain; NR3A LBD differential scanning fluorimetry, Tm shift; 0% = protein alone, 100% = glycine-bound protein; Tm shift relative to glycine control, % at 25 µM; 340,000 compounds, 2.5% hits;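 active means melting temperature shift of at least 10% of the positive control shift, at one fixed dose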
PAFAH2 FP inh: PAFAH2 enzyme inhibitors, primary screen, biochemical, fluorescence polarization, human. inhibition, % at 3.39 µM. AID 492956, 2010. recombinant PAFAH2, FP-rhodamine activity probe. 340,000 compounds, 0.99% hits. Platelet-activating factor acetylhydrolase 2, cytoplasmic (Homo sapiens), Q99487;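 active means inhibition above the mean over all tested compounds plus 3 SD, cut at about 30% in these data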;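 further: inhibitors block probe labeling of enzyme so polarization drops; 0% = enzyme with DMSO and 100% = wells lacking PAFAH2 protein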
PAFAH1B2 inh: PAFAH1B2 enzyme inhibitors, primary screen, biochemical, fluorescence polarization, human. inhibition, % at 3.39 µM. AID 492953, 2010. 340,000 compounds, 1.2% hits. Platelet-activating factor acetylhydrolase IB subunit alpha2 (Homo sapiens), P68402. recombinant PAFAH1B2, FP-rhodamine activity probe;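 active means inhibition above the mean of all tested compounds plus 3 SD, cut at about 24% in these data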;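 further: 0% = enzyme with DMSO and 100% = wells lacking PAFAH1B2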
Target sequence (P68402 whole entry, looked up): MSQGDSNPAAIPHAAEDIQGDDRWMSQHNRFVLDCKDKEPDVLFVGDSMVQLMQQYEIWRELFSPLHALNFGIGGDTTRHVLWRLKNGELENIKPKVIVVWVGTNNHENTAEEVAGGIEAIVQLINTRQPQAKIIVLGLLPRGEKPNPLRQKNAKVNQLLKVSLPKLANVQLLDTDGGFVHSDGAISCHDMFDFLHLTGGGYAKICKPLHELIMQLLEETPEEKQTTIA
PAFAH1B3 FP inh: PAFAH1B3 enzyme inhibitors, primary screen, biochemical, fluorescence polarization, human; Platelet-activating factor acetylhydrolase IB subunit alpha1 (Homo sapiens), Q15102; 340,000 compounds, 0.28% hits; inhibition, % at 3.39 µM; recombinant PAFAH1B3, FP-rhodamine probe;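 active means inhibition above the screen-wide average of all tested compounds plus 3 SD, cut at about 25% in these data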;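 further: 0% = enzyme with DMSO only and 100% = wells lacking PAFAH1B3 protein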
Target sequence (Q15102 whole entry, looked up): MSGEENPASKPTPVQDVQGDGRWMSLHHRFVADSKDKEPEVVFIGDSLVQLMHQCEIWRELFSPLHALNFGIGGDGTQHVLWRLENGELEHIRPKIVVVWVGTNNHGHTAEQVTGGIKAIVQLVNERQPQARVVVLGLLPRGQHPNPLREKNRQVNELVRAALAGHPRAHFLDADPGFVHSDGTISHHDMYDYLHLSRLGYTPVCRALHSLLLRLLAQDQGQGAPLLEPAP
PAFAH2 confirm: PAFAH2 enzyme inhibitors, confirmation, biochemical, fluorescence polarization, human. shares compounds with PAFAH2 FP inh. recombinant PAFAH2, FP-rhodamine activity probe. inhibition, % at 3.39 µM. 2,300 compounds, 65% hits. AID 493030, 2011;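 active means mean inhibition over three repeats above a set limit taken from the earlier primary screen, cut at about 30% in these data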;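 further: inhibitor blocks binding of rhodamine activity probe so polarization falls; 0% = enzyme with DMSO and 100% = wells lacking PAFAH2 protein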
Active calls of the source: *; x = not tested or not shown.

SMILES	pPAFAH inh	UCH37 inh	NR3A LBD binder	PAFAH2 FP inh	PAFAH1B2 inh	PAFAH1B3 FP inh	PAFAH2 confirm
COC(=O)[C@@H](Cc1ccccc1)NC(=O)[C@H]1CCC(=O)N1C(=O)OCc1ccccc1	4	2	2	41*	1	5	28
Cc1ccc(C(=O)OCC(=O)Nc2ccc(N(C)C)cc2)cc1NC(=O)c1ccco1	1	2	15*	41*	-2	3	35*
Cc1ccc(C=NNc2cn[nH]c(=O)c2Cl)cc1	x	-29	x	x	x	x	x
O=C(COC(=O)c1ccc2c(c1)OCCO2)Nc1ccc(F)cc1	x	2	1	81*	1	13	82*
CCCC(=Nc1ccccc1)C1=C(O)C(C(=O)OC)C(C)(C)CC1=O (centres undefined)	2	2	1	0	1	1	x
Cc1cc(C(=O)O)ccc1-c1ccc(/C=C2\SC(=O)N(CC(=O)Nc3ccc4c(c3)OCO4)C2=O)o1	x	x	x	-2	-5	5	x
CCOC(=O)c1sc(N=CN(C)C)c(C(=O)OCC)c1C	x	12	x	x	x	x	x
COc1cc(NC(=O)c2cccs2)c(OC)cc1NC(=O)c1cccs1	5	-9	-1	0	1	-3	x
Cc1ccc(Nc2c([N+](=O)[O-])c(=O)oc3ccccc23)cc1	4	5	-3	1	-2	12	x
Cc1ccc(C(=O)OCC(=O)Nc2cc(F)ccc2F)cc1NC(=O)c1ccco1	-1	1	2	78*	2	-2	70*
COc1ccc(NS(=O)(=O)c2cc([N+](=O)[O-])ccc2NN=Cc2c(C)[nH]c3ccccc23)cc1	x	6	x	x	x	x	x
COc1ccc(C(=O)OCC(=O)NC2CCCC2)c(OC)c1OC	12	5	-7	89*	1	4	81*
CCN(CC)S(=O)(=O)c1ccc(N2CCOCC2)c(NC(=O)Cc2cccc3ccccc23)c1	9	2	-2	60*	-7	6	45*
CCc1sc(C(=O)Nc2ncccc2O)cc1C	x	6	0	30*	2	4	27
CC1CCCC(=NNC(=O)c2ccccc2-n2cccc2)C1 (centres undefined)	x	2	x	x	x	x	x
CCOc1ccc(Br)cc1S(=O)(=O)Nc1ccc(C(=O)OCC(=O)Nc2ccc(C#N)cc2)cc1	-12	2	14*	36*	-14	-41	30*
O=C(OCn1nnc2ccccc2c1=O)c1ccc(O)cc1	0	0	-1	33*	5	7	19
Cc1ccc(N=Nc2c(N)[nH]n3c(=O)cc(C)nc23)cc1	7	15	1	10	3	10	x
Cc1ccc2nc(-c3ccc(Br)o3)oc(=O)c2c1	3	-19	0	66*	-4	7	66*
O=c1c2ccccc2ccc2ccccc12	1	-3	0	1	3	2	x
CCN(CC)S(=O)(=O)c1ccc(Cl)c(NC(=O)COC(=O)C2CCCCC2)c1	8	5	-1	46*	7	3	31*
CCOc1cc(C(=O)N2CCC(CC3CC(c4ccccc4)=NO3)(C(=O)NCc3ccc(OC)cc3)CC2)cc(OCC)c1OCC (centres undefined)	8	1	-3	30*	9	-2	-6
COc1cc(/C=C/C(=O)OCC(=O)Nc2ccc3c(c2)OCCO3)ccc1OCC#N	-4	-81	0	42*	-2	4	51*
N#CC(C(=O)Nc1ccc(Cl)c(Cl)c1)=C1Nc2ccccc2N1	14	1	4	12	8	12	x
Cc1cccc(C=c2sc(=CC(=O)C(C)(C)C)[nH]c2=O)c1	x	1	x	x	x	x	x
COc1ccc(/C=C/C(=O)OCC(=O)NC2CCCC(C)C2C)cc1S(=O)(=O)N1CCOCC1 (centres undefined)	0	3	1	67*	2	-1	75*
